# According to ChEMBL document CHEMBL1146271, “The discovery of a potent orally efficacious indole androgen receptor antagonist through in vivo screening” (2007):
# Activity calls are given as the source filed them. The rule behind the calls is not given here.
# Species: Rattus norvegicus
# Test: Inhibition of testosterone-induced prostate weight increase in Sprague-Dawley rat by modified Hersherberger assay
# Format: functional, Prostate gland
# Settings: not given
# Outline: (§1)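 Rats castrated at three weeks old, then dosed orally by gavage once daily for five days in 30% (w/v) hydroxypropyl-β-cyclodextrin, together with testosterone propionate 0.1 mg/day (about 1.3 mg/kg) s.c. in sesame oil. At necropsy, ventral prostate wet weight was measured. Values are body-weight-adjusted means of three or four animals.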
row,Structure (SMILES),ID50 [mg/day]
1,CC(O)(CS(=O)(=O)c1ccc(F)cc1)C(=O)Nc1ccc(C#N)c(C(F)(F)F)c1 (stereo not given) [BICALUTAMIDE],0.29
2,CC(C)(O)c1[nH]c2cc(C(F)(F)F)c(C#N)cc2c1I,1.1
3,"CC(O)(c1cc2cc(C#N)c(C(F)(F)F)cc2[nH]1)C(F)(F)F (single isomer, unassigned; (-))",0.13
4,CC(C)(O)c1[nH]c2cc(C(F)(F)F)c(C#N)cc2c1Cl,>3
5,"CC(O)(c1cc2cc(C#N)c(C(F)(F)F)cc2[nH]1)C(F)(F)F (single isomer, unassigned; (+))",0.43
6,CC(C)(O)c1[nH]c2cc(C(F)(F)F)c(C#N)cc2c1Br,0.8

# Species: Rattus norvegicus
# Test: Reduction of testosterone-induced prostate weight increase in Sprague-Dawley rat by modified Hersherberger assay relative to control
# Format: functional, Prostate gland
# Design: concentration or dose not given beside the values
# Settings: not given
# Outline: as §1
row,Structure (SMILES),Activity [%]
1,CC(C)(O)c1[nH]c2cc(C(F)(F)F)c([N+](=O)[O-])cc2c1Cl,81
2,CC(O)(c1cc2cc(C#N)ccc2[nH]1)C(F)(F)F (stereo not given),55
3,CC(O)(CS(=O)(=O)c1ccc(F)cc1)C(=O)Nc1ccc(C#N)c(C(F)(F)F)c1 (stereo not given) [BICALUTAMIDE],75
4,CC(C)(O)c1[nH]c2cc(C(F)(F)F)c(C#N)cc2c1I,81
5,Cc1c(C(C)(C)O)[nH]c2cc(C(F)(F)F)c(C#N)cc12,55
6,CC(O)(CO)c1cc2cc([N+](=O)[O-])c(C(F)(F)F)cc2[nH]1 (stereo not given),58
7,CCC(C)(O)c1cc2cc([N+](=O)[O-])c(C(F)(F)F)cc2[nH]1 (stereo not given),63
8,CC(O)(c1cc2cc(Cl)c(C(F)(F)F)cc2[nH]1)C(F)(F)F (stereo not given),30
9,CC(C)(O)c1[nH]c2cc(C(F)(F)F)c([N+](=O)[O-])cc2c1Br,71
10,"CC(O)(c1cc2cc(C#N)c(C(F)(F)F)cc2[nH]1)C(F)(F)F (single isomer, unassigned; (-))",80
11,CC(O)(c1[nH]c2cc(C(F)(F)F)c(C#N)cc2c1Cl)C(F)(F)F (stereo not given),66
12,CSCC(C)(O)c1cc2cc([N+](=O)[O-])c(C(F)(F)F)cc2[nH]1 (stereo not given),66
13,CC(O)(c1cc2cc([N+](=O)[O-])c(C(F)(F)F)cc2[nH]1)C(F)(F)F (stereo not given),78
14,"CC(O)(c1cc2cc(C#N)c(C(F)(F)F)cc2[nH]1)C(F)(F)F (single isomer, unassigned; (+))",76
15,CC(O)(CCl)c1cc2cc([N+](=O)[O-])c(C(F)(F)F)cc2[nH]1 (stereo not given),38
16,CC(C)(O)c1[nH]c2cc(C(F)(F)F)c([N+](=O)[O-])cc2c1I,59
17,Cc1c(C(C)(C)O)[nH]c2cc(C(F)(F)F)c([N+](=O)[O-])cc12,37
18,CC(O)(c1cc2cc(C#N)c(C(F)(F)F)cc2[nH]1)C(F)(F)F (stereo in doubt; 6i),82
19,CC(C)(O)c1cc2cc([N+](=O)[O-])c(C(F)(F)F)cc2[nH]1,32
20,CC(C)(O)c1[nH]c2cc(C(F)(F)F)c([N+](=O)[O-])cc2c1C#N,56
21,CC(O)(c1[nH]c2cc(C(F)(F)F)c(C#N)cc2c1I)C(F)(F)F (stereo not given),79
22,Cn1c(C(C)(O)C(F)(F)F)cc2cc(C#N)c(C(F)(F)F)cc21 (stereo not given),90

# Same assay, conditions: Prostate gland
row,Structure (SMILES),Activity
1,C=Cc1c(C(C)(C)O)[nH]c2cc(C(F)(F)F)c([N+](=O)[O-])cc12,inactive
2,CC(O)c1cc2cc([N+](=O)[O-])c(C(F)(F)F)cc2[nH]1 (stereo not given),inactive
